This note sets out measurements from ChEMBL document CHEMBL5661979, “Pharmacological inhibition of BMK1 suppresses tumor growth through promyelocytic leukemia protein” (Cancer Cell, 2010).

Each structure is given as a SMILES string. Active and inactive are the calls of the source. The rule behind the calls is not given here.

Data set [1] is described as follows: Inhibition of MST4/YSK1 in human HeLa cells lysate at 10 uM pre incubated for 15 mins followed by ADP acyl phosphate probe addition and measured after 10 mins by LC-MS/MS analysis relative to control. Particulars: 25 min, condition cancer.
Data set [2] concerns the target Serine/threonine-protein kinase WNK1 (Homo sapiens, UniProt Q9H4A3). The data set is described as follows: Inhibition of Wnk1 in human HeLa cells lysate at 50 uM pre incubated for 15 mins followed by ATP acyl phosphate probe addition and measured after 10 mins by LC-MS/MS analysis relative to control. The class given is subcellular. Particulars: time 25.0 min.
Data set [3] in a line: Toxicity in C57Bl/6 mouse assessed as effect on amylase level at 50 mg/kg, ip for 14 days (reference value: 1027 U/L). The class given is organism-based. Particulars: in vivo, 336 h, time 14 day.
Another data set deals with HeLa. The data set is described as follows: Antitumor activity against human HeLa cells xenografted in NOD/SCID mouse assessed as reduction tumor growth at 50 mg/kg, ip administered on day 7 post implantation measured after 28 days. The class given is functional, organism-based. Particulars: time 21.0 day. In short, it runs like this:
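HeLa cells (5×10^5, in DMEM) were injected s.c. into the right flank of 6-week-old Nod/Scid mice on day 0. Dosing was 50 mg/kg i.p. twice daily, starting on day 1, 7 or 14 and continuing to day 28; controls received carrier. 6 mice per treated group. Tumors were measured every 2–3 days.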
A general note: Xenograft models place foreign cells or tissue in a host animal.

The target of data set [4] is T1, Serine/threonine-protein kinase Nek9 (Homo sapiens) (UniProt Q8TD19).
T1 sequence (whole entry): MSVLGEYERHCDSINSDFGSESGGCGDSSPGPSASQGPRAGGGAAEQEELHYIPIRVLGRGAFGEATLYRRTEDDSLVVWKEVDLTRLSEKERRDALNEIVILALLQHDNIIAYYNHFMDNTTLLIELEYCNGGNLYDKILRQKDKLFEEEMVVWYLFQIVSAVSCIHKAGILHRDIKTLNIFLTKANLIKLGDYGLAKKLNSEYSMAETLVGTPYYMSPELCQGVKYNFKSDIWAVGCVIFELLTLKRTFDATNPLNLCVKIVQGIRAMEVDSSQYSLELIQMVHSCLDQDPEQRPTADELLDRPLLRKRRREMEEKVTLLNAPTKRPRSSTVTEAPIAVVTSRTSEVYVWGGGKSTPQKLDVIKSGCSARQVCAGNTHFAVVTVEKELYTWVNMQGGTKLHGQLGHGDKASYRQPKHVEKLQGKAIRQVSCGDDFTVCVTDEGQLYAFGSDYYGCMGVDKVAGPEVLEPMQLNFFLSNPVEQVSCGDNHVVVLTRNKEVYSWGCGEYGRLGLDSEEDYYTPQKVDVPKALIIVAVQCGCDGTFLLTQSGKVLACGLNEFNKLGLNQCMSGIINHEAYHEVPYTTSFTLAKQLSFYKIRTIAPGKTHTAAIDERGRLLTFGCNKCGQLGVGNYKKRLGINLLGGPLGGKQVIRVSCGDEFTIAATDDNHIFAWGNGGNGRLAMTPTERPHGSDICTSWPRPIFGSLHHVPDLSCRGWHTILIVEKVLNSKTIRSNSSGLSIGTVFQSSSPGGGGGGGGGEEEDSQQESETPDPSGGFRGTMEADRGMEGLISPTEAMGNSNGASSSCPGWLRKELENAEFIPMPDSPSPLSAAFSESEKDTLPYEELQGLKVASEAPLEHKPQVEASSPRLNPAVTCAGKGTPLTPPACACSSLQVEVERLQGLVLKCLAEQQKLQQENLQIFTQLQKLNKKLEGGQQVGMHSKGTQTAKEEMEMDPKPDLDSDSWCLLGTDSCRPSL
The data set is described as follows: Inhibition of NEK9 in human HeLa cells lysate at 10 uM pre incubated for 15 mins followed by ATP acyl phosphate probe addition and measured after 10 mins by LC-MS/MS analysis relative to control. The class given is subcellular. Particulars: time 25.0 min.

The nature of data set [5]: Inhibition of CK1g1/g2/g3 in human HeLa cells lysate pre incubated for 15 mins followed by ADP acyl phosphate probe addition and measured after 10 mins by LC-MS/MS analysis. The class given is subcellular.
Data set [6] has as its target Ribosomal protein S6 kinase alpha-5 (Homo sapiens, UniProt O75582). The data set is described as follows: Inhibition of MSK1 domain 1 in human HeLa cells lysate at 50 uM pre incubated for 15 mins followed by ADP acyl phosphate probe addition and measured after 10 mins by LC-MS/MS analysis relative to control. Particulars: time 25.0 min. The format is subcellular.
The target in data set [7] is Glycogen synthase kinase-3 alpha (Homo sapiens, UniProt P49840). Nature of the data set: Inhibition of GSK3A in human HeLa cells lysate at 50 uM pre incubated for 15 mins followed by ATP acyl phosphate probe addition and measured after 10 mins by LC-MS/MS analysis relative to control. The format is subcellular. Particulars: time 25.0 min.
Sequence of Glycogen synthase kinase-3 alpha (P49840 2-483 limits assumed): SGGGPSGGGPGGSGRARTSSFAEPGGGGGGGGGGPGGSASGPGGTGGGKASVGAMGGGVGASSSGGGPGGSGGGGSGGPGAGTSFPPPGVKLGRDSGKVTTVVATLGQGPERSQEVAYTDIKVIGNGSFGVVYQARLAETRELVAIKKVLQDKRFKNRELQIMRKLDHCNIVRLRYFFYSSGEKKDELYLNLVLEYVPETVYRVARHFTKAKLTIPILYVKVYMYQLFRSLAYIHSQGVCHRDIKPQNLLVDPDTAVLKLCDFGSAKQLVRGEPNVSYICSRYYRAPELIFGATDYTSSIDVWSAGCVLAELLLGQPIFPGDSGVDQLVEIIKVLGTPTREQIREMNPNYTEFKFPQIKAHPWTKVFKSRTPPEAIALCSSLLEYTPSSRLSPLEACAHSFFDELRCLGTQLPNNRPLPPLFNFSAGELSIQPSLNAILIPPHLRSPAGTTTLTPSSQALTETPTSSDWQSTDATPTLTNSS
The nature of data set [8]: Inhibition of MST4/YSK1 in human HeLa cells lysate at 50 uM pre incubated for 15 mins followed by ADP acyl phosphate probe addition and measured after 10 mins by LC-MS/MS analysis relative to control. Particulars: 25 min, condition cancer.
The target in data set [9] is Serine/threonine-protein kinase Aurora (Homo sapiens, UniProt Q96GD4+Q9UQB9+O14965). The data set is described as follows: Inhibition of AurA/AurB/AurC in human HeLa cells lysate at 10 uM pre incubated for 15 mins followed by ATP acyl phosphate probe addition and measured after 10 mins by LC-MS/MS analysis relative to control. The class given is subcellular. Particulars: time 25.0 min. In short, it runs like this:
(§1)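 KiNativ-type profiling in HeLa lysate (5 mg/mL total protein). Lysate preincubated 15 min with inhibitor at 50, 10, 2, 0.8 or 0 μM, then ATP or ADP acylphosphate probe added (5 μM final) for 10 min. Reaction stopped with urea and analysed by targeted MS, using up to four fragment ions per kinase peptide-probe conjugate. % inhibition calculated against untreated lysate. Duplicate reactions.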

For data set [10], the target named is T2, Serine/threonine-protein kinase 4 (Homo sapiens) (UniProt Q13043).
T2 sequence (whole entry): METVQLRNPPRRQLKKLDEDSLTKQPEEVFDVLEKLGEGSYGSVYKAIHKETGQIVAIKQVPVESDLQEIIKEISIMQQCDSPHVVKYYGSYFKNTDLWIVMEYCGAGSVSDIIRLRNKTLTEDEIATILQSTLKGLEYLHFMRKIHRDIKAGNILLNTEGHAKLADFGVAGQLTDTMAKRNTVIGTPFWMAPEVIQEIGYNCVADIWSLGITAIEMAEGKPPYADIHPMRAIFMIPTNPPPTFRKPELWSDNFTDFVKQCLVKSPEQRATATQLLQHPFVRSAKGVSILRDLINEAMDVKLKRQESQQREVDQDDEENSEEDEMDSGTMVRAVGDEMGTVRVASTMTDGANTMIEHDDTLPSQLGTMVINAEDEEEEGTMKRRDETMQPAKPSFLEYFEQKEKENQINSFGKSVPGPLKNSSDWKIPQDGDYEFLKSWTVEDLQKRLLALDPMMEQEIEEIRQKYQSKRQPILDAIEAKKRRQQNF
The data set is described as follows: Inhibition of MST1 in human HeLa cells lysate at 2 uM pre incubated for 15 mins followed by ADP acyl phosphate probe addition and measured after 10 mins by LC-MS/MS analysis relative to control. Particulars: time 25.0 min. The format is subcellular.

The target in data set [11] is Tyrosine-protein kinase receptor UFO (Homo sapiens) (UniProt P30530). The data set is described as follows: Inhibition of AXL in human HeLa cells lysate at 2 uM pre incubated for 15 mins followed by ADP acyl phosphate probe addition and measured after 10 mins by LC-MS/MS analysis relative to control. The format is subcellular. Particulars: time 25.0 min. In short, it runs like this:
as §1

Sequence of Serine/threonine-protein kinase Aurora (O14965 whole entry, looked up, the tested form may be a part): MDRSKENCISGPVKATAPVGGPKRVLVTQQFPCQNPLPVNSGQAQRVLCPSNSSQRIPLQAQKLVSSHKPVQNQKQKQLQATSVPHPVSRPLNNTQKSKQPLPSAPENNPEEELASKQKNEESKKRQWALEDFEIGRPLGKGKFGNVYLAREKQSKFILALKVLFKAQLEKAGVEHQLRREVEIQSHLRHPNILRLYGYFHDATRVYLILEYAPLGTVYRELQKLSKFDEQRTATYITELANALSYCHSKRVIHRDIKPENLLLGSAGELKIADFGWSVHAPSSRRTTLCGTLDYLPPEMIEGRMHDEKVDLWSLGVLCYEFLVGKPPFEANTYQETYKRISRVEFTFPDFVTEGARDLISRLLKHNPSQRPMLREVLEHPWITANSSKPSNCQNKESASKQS
Sequence of Serine/threonine-protein kinase Aurora (Q96GD4 whole entry, looked up, the tested form may be a part): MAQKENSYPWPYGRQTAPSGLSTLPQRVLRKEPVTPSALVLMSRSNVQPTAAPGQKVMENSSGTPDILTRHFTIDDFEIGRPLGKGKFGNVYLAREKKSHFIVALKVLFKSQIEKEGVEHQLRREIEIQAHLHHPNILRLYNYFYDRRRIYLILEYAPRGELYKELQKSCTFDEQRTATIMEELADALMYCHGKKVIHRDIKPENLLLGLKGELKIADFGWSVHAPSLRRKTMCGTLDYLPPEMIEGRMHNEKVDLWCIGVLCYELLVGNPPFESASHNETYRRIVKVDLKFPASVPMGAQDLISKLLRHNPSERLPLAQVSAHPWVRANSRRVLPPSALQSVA
Sequence of Serine/threonine-protein kinase Aurora (Q9UQB9 whole entry, looked up, the tested form may be a part): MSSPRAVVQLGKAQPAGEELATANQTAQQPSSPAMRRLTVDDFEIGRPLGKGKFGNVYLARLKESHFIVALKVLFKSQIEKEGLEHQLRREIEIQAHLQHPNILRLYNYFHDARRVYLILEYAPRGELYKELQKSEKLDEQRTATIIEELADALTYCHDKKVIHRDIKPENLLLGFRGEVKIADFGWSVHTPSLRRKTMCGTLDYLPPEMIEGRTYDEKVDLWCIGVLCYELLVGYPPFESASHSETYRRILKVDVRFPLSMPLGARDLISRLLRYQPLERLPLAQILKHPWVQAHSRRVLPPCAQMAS
Sequence of Tyrosine-protein kinase receptor UFO (Homo sapiens) (P30530 whole entry): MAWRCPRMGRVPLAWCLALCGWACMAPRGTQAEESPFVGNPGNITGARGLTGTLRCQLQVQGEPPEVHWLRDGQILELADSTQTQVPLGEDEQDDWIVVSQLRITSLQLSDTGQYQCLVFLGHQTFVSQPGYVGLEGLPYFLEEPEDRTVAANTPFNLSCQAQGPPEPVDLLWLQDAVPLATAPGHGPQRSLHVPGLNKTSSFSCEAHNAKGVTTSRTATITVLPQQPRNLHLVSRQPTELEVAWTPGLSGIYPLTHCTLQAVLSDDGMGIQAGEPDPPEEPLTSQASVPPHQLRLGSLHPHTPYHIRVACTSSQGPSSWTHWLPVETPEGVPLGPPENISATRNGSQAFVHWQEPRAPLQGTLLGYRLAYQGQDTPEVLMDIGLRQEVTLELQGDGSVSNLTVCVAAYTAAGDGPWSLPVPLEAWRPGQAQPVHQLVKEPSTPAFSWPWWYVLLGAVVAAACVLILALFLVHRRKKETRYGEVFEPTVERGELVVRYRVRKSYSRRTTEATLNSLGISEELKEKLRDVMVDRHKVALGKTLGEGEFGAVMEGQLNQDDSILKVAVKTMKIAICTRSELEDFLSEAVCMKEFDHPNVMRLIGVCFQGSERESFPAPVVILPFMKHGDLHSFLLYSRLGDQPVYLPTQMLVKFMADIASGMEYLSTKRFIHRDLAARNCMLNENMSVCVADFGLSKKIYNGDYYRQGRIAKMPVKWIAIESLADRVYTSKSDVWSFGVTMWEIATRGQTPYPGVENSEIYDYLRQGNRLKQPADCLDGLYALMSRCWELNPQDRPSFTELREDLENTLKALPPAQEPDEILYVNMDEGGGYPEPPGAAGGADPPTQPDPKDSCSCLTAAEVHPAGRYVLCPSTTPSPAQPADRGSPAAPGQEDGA
Sequence of Ribosomal protein S6 kinase alpha-5 (O75582 whole entry, looked up, the tested form may be a part): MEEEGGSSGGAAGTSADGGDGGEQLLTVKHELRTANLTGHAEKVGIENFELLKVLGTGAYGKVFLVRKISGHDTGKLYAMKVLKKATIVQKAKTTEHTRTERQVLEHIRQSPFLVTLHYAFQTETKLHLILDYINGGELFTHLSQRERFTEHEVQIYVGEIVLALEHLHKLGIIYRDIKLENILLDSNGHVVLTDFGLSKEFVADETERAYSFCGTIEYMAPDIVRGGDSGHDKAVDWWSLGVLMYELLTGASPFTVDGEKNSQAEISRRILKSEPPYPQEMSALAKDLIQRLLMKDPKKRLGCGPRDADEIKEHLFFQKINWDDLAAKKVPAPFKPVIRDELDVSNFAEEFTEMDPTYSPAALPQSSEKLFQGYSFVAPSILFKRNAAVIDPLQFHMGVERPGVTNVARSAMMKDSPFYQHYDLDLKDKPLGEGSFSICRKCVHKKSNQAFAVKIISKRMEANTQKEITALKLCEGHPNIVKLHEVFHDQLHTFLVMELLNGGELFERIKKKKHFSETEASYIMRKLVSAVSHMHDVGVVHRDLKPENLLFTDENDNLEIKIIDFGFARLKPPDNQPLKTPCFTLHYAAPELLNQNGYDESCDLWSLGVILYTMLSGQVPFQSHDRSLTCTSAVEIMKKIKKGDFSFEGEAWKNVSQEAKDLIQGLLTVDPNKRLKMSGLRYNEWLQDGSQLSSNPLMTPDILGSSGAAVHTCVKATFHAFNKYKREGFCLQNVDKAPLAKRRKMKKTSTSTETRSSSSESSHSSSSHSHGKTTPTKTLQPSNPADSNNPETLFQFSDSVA

Take `CCOc1cc(N2CCC(O)CC2)ccc1Nc1ncc2c(n1)N(C)c1ccccc1C(=O)N2C`: the inhibition at 10 µM in [1] was found to be 7.9%. For the same compound, the inhibition was -9.5% in data set [2]; -7.3% in data set [4]; 6.4% in data set [6]; 10.4% in data set [7]; -7.7% in [9]; 30.6% in data set [10]. In addition, in data set [11], the inhibition was determined as 13.1%. Further, in [3], the Activity is given as 664 U/L. The outcome in the data set on HeLa was Active. Moreover, the half-maximal inhibitory concentration (IC50) in data set [5] is more than 50 µM. The inhibition at 50 µM in data set [8] is -14.3%.

Usually inhibition stands for the change of the read-out against control, counted positive when it falls. As a reminder, the IC50 is the concentration at which inhibition is half-maximal. A high value points to lower potency.
